Legend:
[1] = test system: Rattus norvegicus; test: Effect on circulating testosterone and dihydrotestosterone level in sc dosed Sprague-Dawley rat by radioimmunoassay; type: functional
Procedure, shortened: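 Rats were given a range of doses of the 5α-reductase inhibitors. Serum testosterone and DHT were measured by radioimmunoassay with specific antisera, without prior chromatography. Serum (0.5 mL) was extracted with 2 mL peroxide-free diethyl ether by shaking for 60 s. Levels were compared with vehicle-treated controls, and ED50 was derived.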

[2] = test system: Syncephalastrum racemosum; test: Antimicrobial activity against Syncephalastrum racemosum at 1 to 5 ug/ml by agar well diffusion method; type: functional
Procedure, shortened: (§1)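 Agar well diffusion against bacteria and fungi. Inhibition zone is scored beyond the control: ++ 0.6–1.0 cm, + 0.1–0.5 cm, 0 no inhibition.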

[3] = test system: Rattus norvegicus; test: Effect on circulating testosterone and dihydrotestosterone level in sc dosed Sprague-Dawley rat by radioimmunoassay relative to anastrozole; type: functional
Procedure, shortened: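 Serum testosterone and DHT were measured by RIA in ether extracts of serum (0.5 mL serum, 2 mL diethyl ether, 60 s shaking), without chromatography, in rats dosed at several levels. Relative potency is the ED50 of anastrozole divided by the ED50 of the test agent, where ED50 is the dose giving 50% of the pharmacological response.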

[4] = test system: Staphylococcus aureus; test: Antimicrobial activity against Staphylococcus aureus at 1 to 5 ug/ml by agar well diffusion method; type: functional; procedure, shortened: as §1
[5] = test system: Bacillus subtilis; test: Antimicrobial activity against Bacillus subtilis at 1 to 5 ug/ml by agar well diffusion method; type: functional; procedure, shortened: as §1
[6] = test system: Penicillium italicum; test: Antimicrobial activity against Penicillium italicum at 1 to 5 ug/ml by agar well diffusion method; type: functional; procedure, shortened: as §1
[7] = test system: Escherichia coli; test: Antimicrobial activity against Escherichia coli at 1 to 5 ug/ml by agar well diffusion method; type: functional; procedure, shortened: as §1
[8] = test system: Candida albicans; test: Antimicrobial activity against Candida albicans at 1 to 5 ug/ml by agar well diffusion method; type: functional; procedure, shortened: as §1
[9] = species on record: Rattus norvegicus; test: Acute toxicity in albino rat; type: organism-based; details: in vivo
Procedure, shortened: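 Male albino rats received injections of increasing doses. LD50 and LD90, the doses killing 50% and 90% of the animals, were calculated by the Austen and Brocklehurst method.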

[10] = test system: Aspergillus fumigatus; test: Antimicrobial activity against Aspergillus fumigatus at 1 to 5 ug/ml by agar well diffusion method; type: functional; procedure, shortened: as §1
[11] = test system: Pseudomonas aeruginosa; test: Antimicrobial activity against Pseudomonas aeruginosa at 1 to 5 ug/ml by agar well diffusion method; type: functional; procedure, shortened: as §1

Cc1cccc(N/N=C(\C(=O)c2ccc(Cl)cc2)c2nc(C)cc(=O)[nH]2)c1
ED50 [1]: 0.174 µg/kg
diameter of the inhibition zone (DIZ) [2]: 0 cm
Ratio ED50 [3]: 6.264
diameter of the inhibition zone (DIZ) [4]: 0 cm
diameter of the inhibition zone (DIZ) [5]: 0 cm
diameter of the inhibition zone (DIZ) [6]: 0 cm
diameter of the inhibition zone (DIZ) [7]: 0 cm
diameter of the inhibition zone (DIZ) [8]: 0 cm
LD50 [9]: 2555 µg/kg
LD90 [9]: 3.98654 mg/kg
diameter of the inhibition zone (DIZ) [10]: 0 cm
diameter of the inhibition zone (DIZ) [11]: 0 cm

CC(C)(C#N)c1cc(Cn2cncn2)cc(C(C)(C)C#N)c1 [ANASTROZOLE]
Ratio ED50 [3]: 1

O=C(N[C@H](CO)[C@H](O)c1ccc([N+](=O)[O-])cc1)C(Cl)Cl [CHLORAMPHENICOL]
diameter of the inhibition zone (DIZ) [4]: 0.6 cm
diameter of the inhibition zone (DIZ) [5]: 1.1 cm
diameter of the inhibition zone (DIZ) [7]: 0.6 cm
diameter of the inhibition zone (DIZ) [11]: 1.1 cm

CN(C/C=C/C#CC(C)(C)C)Cc1cccc2ccccc12 [TERBINAFINE]
diameter of the inhibition zone (DIZ) [2]: 1.1 cm
diameter of the inhibition zone (DIZ) [6]: 1.1 cm
diameter of the inhibition zone (DIZ) [8]: 0.6 cm
diameter of the inhibition zone (DIZ) [10]: 1.1 cm

Cc1cc(=O)[nH]c(/C(=N/Nc2cccc(Cl)c2)C(=O)c2ccc(Cl)cc2)n1
ED50 [1]: 0.591 µg/kg
diameter of the inhibition zone (DIZ) [2]: 0 cm
Ratio ED50 [3]: 1.844
diameter of the inhibition zone (DIZ) [4]: 0 cm
diameter of the inhibition zone (DIZ) [5]: 0 cm
diameter of the inhibition zone (DIZ) [6]: 0 cm
diameter of the inhibition zone (DIZ) [7]: 0.1 cm
diameter of the inhibition zone (DIZ) [8]: 0 cm
LD50 [9]: 2133.45 µg/kg
LD90 [9]: 2.98032 mg/kg
diameter of the inhibition zone (DIZ) [10]: 0 cm
diameter of the inhibition zone (DIZ) [11]: 0 cm

CCOC(=O)c1ccc(N/N=C(\C(=O)c2ccc(Cl)cc2)c2nc(C)cc(=O)[nH]2)cc1
ED50 [1]: 0.198 µg/kg
diameter of the inhibition zone (DIZ) [2]: 0 cm
Ratio ED50 [3]: 5.505
diameter of the inhibition zone (DIZ) [4]: 0 cm
diameter of the inhibition zone (DIZ) [5]: 0 cm
diameter of the inhibition zone (DIZ) [6]: 0 cm
diameter of the inhibition zone (DIZ) [7]: 0 cm
diameter of the inhibition zone (DIZ) [8]: 0 cm
LD50 [9]: 2341.33 µg/kg
LD90 [9]: 3.21717 mg/kg
diameter of the inhibition zone (DIZ) [10]: 0 cm
diameter of the inhibition zone (DIZ) [11]: 0 cm

Cc1cc(=O)[nH]c(/C(=N/Nc2cccc([N+](=O)[O-])c2)C(=O)c2ccc(Cl)cc2)n1
ED50 [1]: 0.188 µg/kg
diameter of the inhibition zone (DIZ) [2]: 0 cm
Ratio ED50 [3]: 5.798
diameter of the inhibition zone (DIZ) [4]: 0.6 cm
diameter of the inhibition zone (DIZ) [5]: 0.1 cm
diameter of the inhibition zone (DIZ) [6]: 0 cm
diameter of the inhibition zone (DIZ) [7]: 0.1 cm
diameter of the inhibition zone (DIZ) [8]: 0 cm
LD50 [9]: 2553.48 µg/kg
LD90 [9]: 3.30012 mg/kg
diameter of the inhibition zone (DIZ) [10]: 0 cm
diameter of the inhibition zone (DIZ) [11]: 0 cm

Cc1cc(=O)[nH]c(/C(=N/Nc2ccc([N+](=O)[O-])cc2)C(=O)c2ccc(Cl)cc2)n1
ED50 [1]: 0.478 µg/kg
diameter of the inhibition zone (DIZ) [2]: 0 cm
Ratio ED50 [3]: 2.28
diameter of the inhibition zone (DIZ) [4]: 0.6 cm
diameter of the inhibition zone (DIZ) [5]: 0 cm
diameter of the inhibition zone (DIZ) [6]: 0 cm
diameter of the inhibition zone (DIZ) [7]: 0.1 cm
diameter of the inhibition zone (DIZ) [8]: 0 cm
LD50 [9]: 2345.23 µg/kg
LD90 [9]: 3.29098 mg/kg
diameter of the inhibition zone (DIZ) [10]: 0 cm
diameter of the inhibition zone (DIZ) [11]: 0 cm

COc1ccc(N/N=C(\C(=O)c2ccc(Cl)cc2)c2nc(C)cc(=O)[nH]2)cc1
diameter of the inhibition zone (DIZ) [2]: 0 cm
diameter of the inhibition zone (DIZ) [4]: 0 cm
diameter of the inhibition zone (DIZ) [5]: 0 cm
diameter of the inhibition zone (DIZ) [6]: 0 cm
diameter of the inhibition zone (DIZ) [7]: 0 cm
diameter of the inhibition zone (DIZ) [8]: 0 cm
diameter of the inhibition zone (DIZ) [10]: 0 cm
diameter of the inhibition zone (DIZ) [11]: 0 cm

Cc1cc(=O)[nH]c(/C(=N/Nc2ccc(Cl)cc2)C(=O)c2ccc(Cl)cc2)n1
ED50 [1]: 0.611 µg/kg
diameter of the inhibition zone (DIZ) [2]: 0 cm
Ratio ED50 [3]: 1.784
diameter of the inhibition zone (DIZ) [4]: 0 cm
diameter of the inhibition zone (DIZ) [5]: 0 cm
diameter of the inhibition zone (DIZ) [6]: 0 cm
diameter of the inhibition zone (DIZ) [7]: 0 cm
diameter of the inhibition zone (DIZ) [8]: 0 cm
LD50 [9]: 2345.37 µg/kg
LD90 [9]: 3.12376 mg/kg
diameter of the inhibition zone (DIZ) [10]: 0 cm
diameter of the inhibition zone (DIZ) [11]: 0 cm
